# A selection: hits, their analogues and other compounds. The true share with any hit is near 8.9%.
# Dynein cargo inh – blocks dynein driven cargo transport along microtubules; 3617.4 mouse cells, GR-EGFP nuclear translocation imaging; test concentration mostly 20 µM; stimulated with dexamethasone, 1 µM; hits give low values; z-score, hits read low; 220,000 tested, 0.47% active; AID 1381;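 active means plate z-score of nuclear minus cytoplasmic receptor signal below a set negative limit, without overly bright fluorescence or cell loss, cut at about -3.5 in these data, passing the limit was not always enough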;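 further: z-score of nuclear minus cytoplasmic ring GR-EGFP intensity difference per well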
#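 Buffer or medium: tetracycline-free induction medium containing charcoal-stripped FBS / Reagent: dexamethasone agonist, 1.0 µM final, for 30 min / Technique: automated 10x imaging of fixed Hoechst-stained cells / Times: induction 48 h, compound 1 h, agonist 30 min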
# MT stabilize HCS – stabilizes microtubules in HeLa cells; HeLa tubulin immunostaining HCS, 24 h; share of cells brighter than vehicle mean+2SD; 200,000 tested, 0.83% active; AID 2205; % tubulin-high responders, % at 10 µM;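 active means plate Z-score above 3 for both tubulin-high and condensed-nucleus cell shares, with cell loss under 80%, at 10 µM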;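 further: anti alpha tubulin signal scored within the nucleus-defined area of each cell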
# b-catenin transl – alters nuclear translocation of beta-catenin in HeLa cells. 190,000 tested, 0.3% active. immunofluorescence imaging. nuclear translocation activity, % at 5 µM. AID 1665;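 active means nuclear translocation activity above 50% at 5 µM, with a well cell count of 50 or more; inconclusive means wells under 50 cells across six images, flagged as toxic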;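 further: per-cell ratio of nuclear to cytoplasmic median beta-catenin stain intensity; plate controls were DMSO negative control for no effect and GSK-3 inhibitor IX positive control for full effect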
#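 Read-out: Nuclear/cytoplasmic beta-catenin signal ratio, % activation | Assay system: Human HeLa cell line | Times: 24 h compound exposure at 37°C, 5% CO2 | Signal: Fluorescence imaging of beta-catenin antibody stain plus DAPI | Dosing: 5 µM primary, 0.02–20 µM confirmation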
# HSV augment – HSV replication enhancement | AID 1956 | maximum fold increase | HSV replication augmentation in cells, fold increase | 220,000 tested, 0.005% active; in the data active means maximum fold increase above about 1.5; inconclusive means no clear call, values can overlap the other calls; tested in PC3 cells
# L major viab – reduces viability of Leishmania major promastigotes; AID 1063; inhibition, % at 10 µM; 200,000 tested, 9% active; resazurin fluorescence viability; in the data active means inhibition above about 50%;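 further: promastigotes grown with compound for 44 hours at 28 °C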
# * marks the source's active call; other numbers are inactive results; i = inactive; ? = inconclusive; . = no result given.
SMILES,Dynein cargo inh,MT stabilize HCS,b-catenin transl,HSV augment,L major viab
COc1ccc(CC(=O)Nc2ccc3c(C)cc(=O)oc3c2)cc1OC,0.48,2,3,i,64*
Cc1ccccc1C(=O)NC(=S)Nc1ccc(Oc2ccc(Cl)cc2)cc1,-0.56,2,-1,i,-6
O=C(OCCN1CCCCC1)c1ccccc1Cl,0.57,4,-1,i,1
O=C(CN1C(=O)c2ccccc2C1=O)c1ccccc1,0.44,3,.,i,-1
CCC(=O)NC(=S)Nc1ccc(NC(=O)COc2ccccc2)cc1,-0.09,2,4,i,4
Cc1ccc(-c2csc(NC(=O)COc3ccc(N(C)S(=O)(=O)c4ccc(C)cc4)cc3)n2)cc1,0.3,2,1,i,90*
CCCOc1ccc(-c2nc(C#N)c(NCC3CCCO3)o2)cc1 (centres undefined),-0.3,1,.,i,92*
COc1ccc(NC(=O)CCC(=O)N/N=C/c2ccc([N+](=O)[O-])s2)cc1,2.4,9,0,i,100*
CCN1C(=O)CC(N2CCC(c3nc4ccccc4[nH]3)CC2)C1=O (centres undefined),0.53,4,-2,i,9
O=C(Nc1ccccc1)C12CC3CC(C1)CC(n1cnc([N+](=O)[O-])n1)(C3)C2,-0.11,3,0,i,72*
COC(=O)CN1C(=O)[C@@H]2[C@H](C1=O)[C@@H]1CC(C(=O)OC)=C[C@@H](C(=O)OC)[C@@H]3C1=C(C(=O)[C@@]3(C)NC(=O)c1ccccc1)[C@@H]2C,.,.,.,i,.
Cc1cc(OCCOCCN(C)CCO)cc(C)c1Cl,0.049,3,3,i,95*
CC(=O)Nc1ccc(NC(=O)Nc2ccc3c(c2)N(C)C(=O)CS3)cc1,0.57,2,-2,i,2
CCOc1cc2[nH]c(=O)n(Cc3ccc(C(=O)NCCCN4CCC(C)CC4)cc3)c(=O)c2cc1OCC,0.44,3,-1,i,1
CC(C)CNS(=O)(=O)c1ccc(OCC(=O)NCc2ccco2)cc1,1,3,1,i,-6
Cc1ccc(C(=O)CSc2nnc3c4ccccc4nc(C(C)(C)C)n23)cc1,-0.65,26*,0,i,21
CCCC(=O)Nc1cc(-c2nnc(OC)c3ccccc23)ccc1N1CCOCC1,2.8,4,.,i,0
CC/C(=C(\c1ccc(O)cc1)c1ccc(OCCN(C)C)cc1)c1ccccc1,.,.,3,i,.
Cc1csc(NC(=O)C2CCN(S(=O)(=O)c3ccc4c(c3)oc(=O)n4C)CC2)n1,-0.76,5,.,i,-7
O=C(COc1ccccc1)NCC(=O)NC1CCCCC1,0.21,3,-2,i,-4
COc1ccc(NC(=O)c2cc3c(Cl)nc4ccccc4c3s2)cc1OC,-0.95,13,0,i,-4
COc1ccc(C(=O)N2CCN(c3ccccc3OC)CC2)cc1,-0.49,1,0,i,-6
CCOc1ccc(/C=C2/C(=N)N3OC(C)=CC3=NC2=O)cc1OC,-0.038,2,0,i,-1
CCOC(=O)/C(C#N)=C\C1=C(N2CCOCC2)CC(C)(C)OC1,-1.1,1,-5,i,-3
Cc1ccccc1CN(C)CC(=O)Nc1cccc(S(=O)(=O)N(C)c2ccccc2)c1,-0.16,3,-1,i,71*
SMILES,Dynein cargo inh,MT stabilize HCS,b-catenin transl,HSV augment,L major viab
Cc1ccccc1/C(N)=N/OC(=O)N1c2ccccc2Sc2ccccc21,1.4,4,0,.,93*
CCCCn1c(=NC(=O)c2ccco2)c(C(=O)OCC)cc2c(=O)n3ccccc3nc21,-1.2,3,5,i,51*
COCCCn1c2nc3ccccc3nc2c2c(=O)n(Cc3ccccc3Cl)cnc21,.,.,-2,i,.
CN1CCN(C(=S)c2ccc(N(C)C)cc2)CC1,0.55,4,0,i,94*
CCN(c1cccc(C)c1)S(=O)(=O)c1cccc(C(=O)O)c1,-1.1,2,.,i,-10
Cc1nnc(SC(=O)N2c3ccccc3Sc3ccccc32)s1,-2.9,36,2,i,63*
OC1CCCN(Cc2ccccc2)C1 (centres undefined),-1,3,.,i,-2
CCn1nc(C(=O)Nc2ccc3nc(C)sc3c2)c2ccccc2c1=O,0.042,4,1,i,63*
CCCCNS(=O)(=O)c1ccc(OC)c2ncccc12,0.22,4,-1,i,-4
COC(=O)C1=C(C)NC(C)=C(C(=O)OC)C1c1ccc(-c2cccc(Cl)c2Cl)o1,0.8,4,-1,i,79*
O=C(Nc1cnn(Cc2ccc(F)cc2)c1)c1cc(-c2ccco2)on1,1.3,1,-3,i,69*
C=CCN(C(=O)c1ccccc1)c1ccc(OC)cc1,0.51,43*,17,i,9
COc1ccc(-n2nccc2-c2nn(-c3cccc(OC)c3)c(=O)n(C)c2=O)cc1,0.3,1,.,i,7
CC(NCc1ccc(F)cc1)C(=O)Nc1cc(S(=O)(=O)N2CCCCC2)ccc1Cl (centres undefined),2.3,3,-2,i,62*
CCN(CC)CCNC(=O)c1cc2cc(Br)ccc2s1,-1.1,2,1,i,96*
COc1ccc(C(=O)Nc2cnc3ccccn3c2=O)cc1,-0.79,2,-3,i,-6
CCOCCCn1c(SCC(=O)Nc2cc(C(C)(C)C)nn2-c2ccccc2)nc2ccccc2c1=O,1.7,2,-2,i,72*
Cc1nc(Nc2ccc(F)cc2)[nH]c(=O)c1CCC(C)C,-0.69,2,1,i,53*
O=C(CCC1COc2ccccc2O1)NC1CCCCC1 (centres undefined),-0.14,3,.,i,0
CCOc1ccc2nc(SCC(=O)N3CCCc4ccccc43)sc2c1,-0.87,2,-2,i,-4
O=C(CN1CCC(c2nc3ccccc3s2)CC1)NCc1ccccc1,-0.72,2,1,i,87*
CCOc1ccc(C(OC(=O)c2ccco2)C(=O)NCc2ccc(C)cc2)cc1 (centres undefined),-0.68,3,1,i,3
CCOC(=O)C1(Cc2cccc(OC)c2)CCN(Cc2cccc3cnccc23)CC1,2.6,4,-1,i,91*
CSc1cccc(CN2CCN(CCc3ccccc3)C(CCO)C2)c1 (centres undefined),0.34,4,2,i,88*
COc1ccc(NC(=O)CN2CCc3ccccc3C2)cc1S(=O)(=O)N1CCOCC1,-0.56,4,.,i,70*
CC1CC(C)CN(C(=O)c2ccc(N3CC4CC(C3)c3cccc(=O)n3C4)c([N+](=O)[O-])c2)C1 (centres undefined),0.14,3,-2,i,56*

# Source: PubChem BioAssay
